Results: ChEMBL document CHEMBL3875201, “Synthesis and in vitro antiviral evaluation of 4-substituted 3,4-dihydropyrimidinones” (Bioorg Med Chem Lett, 2017)

Legend:
[1] = Cytotoxicity against African green monkey Vero cells assessed as alterations in cell morphology by microscopic analysis; type: toxicity, cell-based; settings: chlorocebus sabaeus
Method in brief: (§1)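 Compound added to subconfluent cell monolayers in 96-well plates together with virus (CPE reduction assay format); after 3–5 days incubation, cultures inspected by microscopy. MCC taken as compound concentration producing minimal alterations in cell morphology.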

Human respirovirus 3 = assay: Antiviral activity against Para-influenza-3 virus infected in African green monkey Vero cells assessed as protection against virus-induced cytopathic effect measured after 3 to 5 days by microscopic analysis; type: functional, cell-based; settings: Human respirovirus 3, Vero
[2] = system: Mammalian orthoreovirus 1; assay: Antiviral activity against Reovirus-1 infected in African green monkey Vero cells assessed as protection against virus-induced cytopathic effect measured after 3 to 5 days by microscopic analysis; type: functional, cell-based; settings: Mammalian orthoreovirus 1, Vero
Sindbis virus = assay: Antiviral activity against Sindbis virus infected in African green monkey Vero cells assessed as protection against virus-induced cytopathic effect measured after 3 to 5 days by microscopic analysis; type: functional, cell-based
Coxsackievirus B4 = assay: Antiviral activity against Coxsackie virus B4 infected in African green monkey Vero cells assessed as protection against virus-induced cytopathic effect measured after 3 to 5 days by microscopic analysis; type: functional, cell-based; settings: Enterovirus B
Punta Toro virus [3] = assay: Antiviral activity against Punta Toro virus infected in African green monkey Vero cells assessed as protection against virus-induced cytopathic effect measured after 3 to 5 days by microscopic analysis; type: functional, cell-based
Yellow fever virus = assay: Antiviral activity against Yellow fever virus infected in African green monkey Vero cells assessed as protection against virus-induced cytopathic effect measured after 3 to 5 days by microscopic analysis; type: functional, cell-based
[4] = Cytotoxicity against human HeLa cells assessed as alterations in cell morphology by microscopic analysis; type: toxicity, cell-based; method in brief: as §1
[5] = Cytotoxicity against MDCK cells assessed as alterations in cell morphology by microscopic analysis; type: toxicity, cell-based, Canis lupus familiaris; settings: dog; method in brief: as §1
[6] = Cytotoxicity against HEL cells assessed as alterations in cell morphology by microscopic analysis; type: toxicity, cell-based; settings: human; method in brief: as §1
[7] = Cytotoxicity against cat CRFK cells assessed as by MTS cell viability assay; type: toxicity, cell-based, Felis catus
[8] = Cytotoxicity against human MT4 cells by MTS cell viability assay; type: toxicity, cell-based
Human alphaherpesvirus 3 = assay: Antiviral activity against Varicella zoster virus infected in HEL cells assessed as protection against virus-induced cytopathic effect at 100 uM measured after 3 to 5 days by microscopic analysis; type: functional, cell-based; settings: Human alphaherpesvirus 3, HEL
Method in brief: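 HEL fibroblasts, subconfluent, were exposed to compound plus virus together. After 3–5 days CPE was scored microscopically as protection against virus-induced cell damage. EC50 is the concentration giving 50% protection; MCC is the concentration causing minimal morphology change by microscopy.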

Punta Toro virus [9] = assay: Potency index, ratio of Dextran sulphate EC50 to test compound EC50 for Punta Toro virus infected in African green monkey Vero cells; type: functional
Punta Toro virus [10] = assay: Potency index, ratio of mycophenolic acid EC50 to test compound EC50 for Punta Toro virus infected in African green monkey Vero cells; type: functional
Punta Toro virus [11] = assay: Potency index, ratio of ribavirin EC50 to test compound EC50 for Punta Toro virus infected in African green monkey Vero cells; type: functional
[12] = Selectivity index, ratio of MCC for African green monkey Vero cells to EC50 for Punta Toro virus infected in African green monkey Vero cells; type: toxicity, cell-based
Punta Toro virus [13] = assay: Antiviral activity against Punta Toro virus infected in African green monkey Vero cells assessed as protection against virus-induced cytopathic effect at 20 uM measured after 3 to 5 days by microscopic analysis; type: functional
Rift Valley fever virus = assay: Antiviral activity against RVFV MP-12 infected in African green monkey Vero cells assessed as protection against virus-induced cytopathic effect at 100 uM measured after 3 to 5 days by microscopic analysis; type: functional

SMILES	MCC [1] [µM]	EC50 (Human respirovirus 3) [µM]	EC50 [2] [µM]	EC50 (Sindbis virus) [µM]	EC50 (Coxsackievirus B4) [µM]	EC50 (Punta Toro virus [3]) [µM]	EC50 (Yellow fever virus) [µM]	MCC [4] [µM]	MCC [5] [µM]	MCC [6] [µM]	CC50 [7] [µM]	CC50 [8] [µM]	EC50 (Human alphaherpesvirus 3) [µM]	Activity (Punta Toro virus [3])	Ratio EC50 (Punta Toro virus [9])	Ratio EC50 (Punta Toro virus [10])	Ratio EC50 (Punta Toro virus [11])	Selectivity Index [12]	Activity (Punta Toro virus [13]) [%]	Activity (Rift Valley fever virus)
CCOC(=O)C1=C(C)NC(=O)NC1CC(C)C (centres undefined)	> 100	> 100	> 100	> 100	> 100	> 100	> 100	> 100	> 100	> 100	> 100	> 125								
CCOC(=O)C1=C(C)NC(=O)NC1c1cccs1 (centres undefined)	> 100	> 100	> 100	> 100	> 100	> 100	> 100	> 100	> 100	> 100	> 100	> 125								
CCOC(=O)C1=C(C)NC(=O)NC1/C=C/c1ccccc1 (centres undefined)	100	> 100	> 100	> 100	> 100	> 100	> 100	≥ 100	> 100	≥ 100	> 100	> 125	57							
CCCCCCCCCCCC1NC(=O)NC(C)=C1C(=O)OCC (centres undefined)	≥ 100	> 100	> 100	> 100	> 100	3	> 100	> 100	> 100	100	> 100	50		Dose-dependent effect	7	7	17	>= 33	81	40 - 50%
NC(=O)c1ncn([C@@H]2O[C@H](CO)[C@@H](O)[C@H]2O)n1 [RIBAVIRIN]	> 250	112	> 250	> 250	> 250	50														
CCOC(=O)C1=C(C)NC(=O)NC1	> 100	> 100	> 100	> 100	> 100	> 100	> 100	> 100	> 100	> 100	> 100	> 125								
CCOC(=O)C1=C(C)NC(=O)NC1c1ccc(N(C)C)cc1 (centres undefined)	100	> 100	> 100	> 100	> 100	> 100	> 100	> 100	> 100	> 100	> 100	> 125								
CCOC(=O)C1=C(C)NC(=O)NC1C (centres undefined)	> 100	> 100	> 100	> 100	> 100	> 100	> 100	> 100	> 100	> 100	> 100	> 125								
CCOC(=O)C1=C(C)NC(=O)NC1c1ccc(OC)cc1 (centres undefined)			> 100					> 100	> 100											
CCOC(=O)C1=C(C)NC(=O)NC1c1ccc(Br)cc1 (centres undefined)								> 100	> 100	> 100										
CCOC(=O)C1=C(C)NC(=O)NC1c1ccc(O)cc1 (centres undefined)	> 100	> 100	> 100	> 100	> 100	> 100	> 100	> 100	> 100	> 100	> 100	> 125								
CCOC(=O)C1=C(C)NC(=O)NC1c1ccccc1Cl (centres undefined)	> 100	> 100	> 100	> 100	> 100	> 100	> 100	> 100	> 100	> 100	> 100	96								
COc1c(C)c2c(c(O)c1C/C=C(\C)CCC(=O)O)C(=O)OC2 [MYCOPHENOLIC ACID]	> 100	0.8	1.8	4	> 250	20	4													
CCOC(=O)C1C2NC(=O)NC1(C)Oc1ccccc12 (centres undefined)	> 100	> 100	> 100	> 100	> 100	> 100	> 100	> 100	> 100	> 100	> 100	> 125								
CCOC(=O)C1=C(C)NC(=O)NC1c1ccc(Cl)cc1 (centres undefined)								> 100	> 100	> 100										
CCOC(=O)C1=C(C)NC(=O)NC1c1ccccc1 (centres undefined)		> 100	> 100					> 100	> 100											
